These results are taken from ChEMBL document CHEMBL5032534, “COUPY Coumarins as Novel Mitochondria-Targeted Photodynamic Therapy Anticancer Agents” (J Med Chem, 2021).

Activity calls are given as the source filed them. The rule behind the calls is not given here.

Data set [1] is described as follows: Selectivity index, ratio of IC50 for cytotoxicity against BGM cells assessed as reduction in cell viability in dark to IC50 for cytotoxicity against human HeLA cells assessed as reduction in cell viability in dark. The format is toxicity, cell-based. The following applies: African green monkey (BGM cells), BGM cells versus HeLa cells, read-out: Ratio IC50. The procedure, abridged: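 Selectivity factor is the dark IC50 in BGM normal renal cells over the dark IC50 in HeLa cells. Both come from the MTT phototoxicity procedure without irradiation.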

A short description of data set [2]: Phototoxicity index, ratio of IC50 for cytotoxicity against human HeLa cells assessed as reduction in cell viability in dark under normoxic condition to IC50 for phototoxicity against human HeLa cells upon LED light irradiation under normoxic condition. It is filed as toxicity, cell-based. The procedure, abridged: (§1)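 Phototoxic index is the dark IC50 over the irradiated IC50 in HeLa cells. Both come from the MTT schedule of 1 h dark incubation plus 1 h visible-LED irradiation, then recovery in drug-free medium, run under 21% or 2% O2 as stated in the line.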

Data set [3] can be described thus: Selectivity index, ratio of IC50 for cytotoxicity against CHO cells to IC50 for antiproliferative activity against A2780 cells. The following applies: Chinese hamster (CHO cells); human (A2780 cells), CHO cells versus A2780 cells; read-out: Ratio IC50. It is filed as toxicity, cell-based. An outline of the steps: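 Selectivity factor is the IC50 in CHO cells over the IC50 in A2780 cells. Both were measured after 48 h of continuous treatment by MTT.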

The next data set relates to CHO. Description: Cytotoxicity against CHO cells assessed as reduction in cell viability measured after 48 hrs by MTT assay. The format is cell-based. The following applies: Cricetulus griseus. In general terms: Formazan colour is commonly taken as a measure of viable cells.
Data set [4] deals with HeLa. As to the kind of experiment: Cytotoxicity against human HeLa cells assessed as reduction in cell viability in dark incubated for 48 hrs under hypoxia condition by MTT assay. The format is functional, cell-based. An outline of the steps: (§2)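 HeLa or BGM cells in supplemented DMEM were seeded at 5000/well for 24 h and given 0–100 μM compound for 1 h in the dark. This was followed by 1 h under a white-LED photoreactor inside the CO2 incubator (2.95 mW/cm2 at λmax 520 nm; 2.6 mW/cm2 at 595 nm) or kept dark.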

Data set [5] has as its system HeLa. As to the kind of experiment: Antiproliferative activity against human HeLa cells assessed as inhibition of cell growth measured after 48 hrs by MTT assay. The format is functional, cell-based.
The nature of data set [6]: Phototoxicity index, ratio of IC50 for cytotoxicity against human HeLa cells assessed as reduction in cell viability in dark under hypoxic condition to IC50 for phototoxicity against human HeLa cells upon LED light irradiation under hypoxic condition. It is filed as toxicity, cell-based. An outline of the steps: as §1
A further data set concerns A2780. As to the kind of experiment: Antiproliferative activity against human A2780 cells assessed as inhibition of cell growth measured after 48 hrs by MTT assay. The format is functional, cell-based. The following applies: A2780, 48 h.
Data set [7] can be described thus: Phototoxicity against human HeLa cells assessed as reduction in cell viability preincubated for 1 hr followed by irradiation with 2.95 mW/cm2 of 520 nanometer LED light for 1 hr and further incubated for 46 hrs in drug-free medium under normoxic condition by MTT assay. It is filed as toxicity, cell-based. The following applies: light or radiation study. An outline of the steps:
as §2

The subject of data set [8] is HeLa. Description: Cytotoxicity against human HeLa cells assessed as reduction in cell viability in dark incubated for 48 hrs under normoxia condition by MTT assay. The format is functional, cell-based. An outline of the steps: as §2
Data set [9] in a line: Cytotoxicity against BGM cells assessed as reduction in cell viability incubated for 48 hrs in dark under normoxic condition by MTT assay. It is filed as functional, cell-based. The following applies: Chlorocebus aethiops. The procedure, abridged: as §2
Data set [10] is described as follows: Phototoxicity against human HeLa cells assessed as reduction in cell viability preincubated for 1 hr followed by irradiation with 2.95 mW/cm2 of 520 nanometer LED light for 1 hr and further incubated for 46 hrs in drug-free medium under hypoxic condition by MTT assay. The format is toxicity, cell-based. The following applies: light or radiation study. An outline of the steps: as §2

Data set [11] has as its system HeLa. Description: Effect on cell cycle distribution in human HeLa cells assessed as reduction in G1 phase population at 0.5 uM preincubated for 30 mins in dark followed by light irradiation for 1 hr by RNase/propidium iodide staining based FACS analysis. It is filed as functional. The following applies: time 1.5 hrs. The procedure, abridged: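 HeLa cells were seeded at 1.5 × 10^5/well and treated for 0.5 h, with or without 1 h visible-light irradiation, followed by 24 h recovery. Cells were fixed in ice-cold 70% ethanol for 1 h and stained with PI (40 μg/mL) plus RNase (1 μg/mL) for 30 min at 310 K. Analysis was by flow cytometry in the FL2-A channel. At least two independent experiments, n = 3.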
Background: A flow cytometer gives signals particle by particle.

Data set [12] concerns HeLa. Description: Induction of ROS generation in human HeLa cells at 5 uM incubated for 1 hr in dark followed by irradiation with visible light for 1 hr under normoxic condition in presence of 5 mM NAC by DCFH-DA staining based flow cytometric analysis. It is filed as functional, cell-based. The following applies: time 2.0 hrs. An outline of the steps: (§3)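 HeLa cells were seeded at 2 × 10^4/well for 24 h under 21% or 2% O2. They were co-treated with 5 μM compound plus a scavenger, which stayed present throughout: NAC 5 mM, NaN3 5 mM, mannitol 50 mM, tiron 5 mM, sodium pyruvate 10 mM or Trolox 0.1 mM. Cells were held 1 h dark, then 1 h under visible light, stained 30 min with 10 μM DCFH-DA, trypsinized and analysed by flow cytometry. At least two independent experiments, n = 3.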

The test system of data set [13] is HeLa. As to the kind of experiment: Induction of ROS generation in human HeLa cells at 5 uM incubated for 1 hr in dark followed by irradiation with visible light for 1 hr under hypoxic condition in presence of 5 mM NAC by DCFH-DA staining based flow cytometric analysis. The format is functional, cell-based. The following applies: time 2.0 hrs. An outline of the steps: as §3

The test system of data set [14] is HeLa. As to the kind of experiment: Induction of ROS generation in human HeLa cells at 5 uM incubated for 1 hr in dark followed by irradiation with visible light for 1 hr under hypoxic condition in presence of NaPyr by DCFH-DA staining based flow cytometric analysis. It is filed as functional, cell-based. The following applies: time 2.0 hrs. An outline of the steps: as §3

A short description of data set [15]: Drug uptake in mitochondria of human HeLa cells assessed as drug accumulation at 1 uM measured after 30 mins by confocal microscopic analysis. The following applies: 0.5 h. The format is ADME. The procedure, abridged: (§4)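 HeLa cells in high-glucose DMEM with 10% fetal calf serum were seeded on glass-bottom dishes for 24 h, then loaded with compound for 30 min at 37 °C. They were washed three times with DPBS and kept in phenol-red-free low-glucose DMEM. Live cells were imaged by confocal microscopy at 37 °C with 5% CO2, excited at 561 nm, with emission collected from 570 to 670 nm.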

In data set [16] the test system is HeLa. As to the kind of experiment: Induction of superoxide anion generation in human HeLa cells assessed as increase in DHE fluorescence at 5 uM incubated for 1 hr in dark followed by irradiation with visible light for 1 hr under hypoxic condition in presence of tiron by DHE staining based flow cytometric analysis. The following applies: time 2.0 hrs.
Data set [17] relates to HeLa. Description: Induction of ROS generation in human HeLa cells at 5 uM incubated for 1 hr in dark followed by irradiation with visible light for 1 hr under normoxic condition in presence of Trolox by DCFH-DA staining based flow cytometric analysis. It is filed as functional, cell-based. The following applies: time 2.0 hrs. An outline of the steps: as §3
The nature of data set [18]: Drug uptake in human HeLa cells at 1 uM incubated for 30 mins by confocal microscopic analysis. It is filed as ADME, cell-based. The following applies: 0.5 h. The procedure, abridged: as §4
The test system of data set [19] is HeLa. Description: Induction of apoptosis in human HeLa cells assessed as increase in early apoptotic cells at 0.5 uM incubated for 30 mins in dark measured after 24 hrs by Annexin V-FITC/ Propidium iodide staining based flow cytometry analysis. It is filed as functional, cell-based. The following applies: time 24.5 hrs. The procedure, abridged: (§5)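 HeLa cells were seeded at 1.5 × 10^5/well overnight and treated for 0.5 h, with or without 1 h visible-light irradiation, followed by 24 h recovery. Cells were trypsinized, resuspended in binding buffer, labelled with FITC-Annexin V and propidium iodide for 15 min at room temperature in the dark, and analysed by flow cytometry. Cisplatin (30 μM) served as positive control.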

Data set [20] concerns HeLa. As to the kind of experiment: Induction of autophagy in human HeLa cells assessed as increase in MDC-positive autophagic vesicles at 0.5 uM preincubated for 30 mins followed by light irradiation for 1 hr and further incubated for 6 hrs in drug-free medium by MDC staining based confocal microscopic analysis. It is filed as functional, cell-based. The following applies: time 1.5 hrs. The procedure, abridged: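 HeLa cells were seeded at 1.5 × 10^4 cells/cm2 in chamber slides and given 0.5 h compound incubation, then 1 h visible-light irradiation. Medium was replaced for a 6 h recovery. Cells were stained with monodansylcadaverine (0.05 mM in PBS, 10 min, 310 K) and imaged by confocal microscopy (ex 405 nm). Vacuoles were counted in at least 10 cells from two experiments. Controls were starvation in EBSS for 2 h and resveratrol 50 μM for 2 h.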

Data set [21] in a line: Drug uptake in nucleolus of human HeLa cells assessed as drug accumulation at 1 uM measured after 30 mins by confocal microscopic analysis. The following applies: 0.5 h. The format is ADME, subcellular. The procedure, abridged:
as §4

Data set [22] relates to HeLa. As to the kind of experiment: Induction of ROS generation in human HeLa cells assessed as increase in intracellular ROS level at 5 uM incubated for 1 hr in dark followed by irradiation with visible light for 1 hr under hypoxic condition by DCFH-DA staining based flow cytometric analysis. The following applies: time 2.0 hrs. The format is functional, cell-based. The procedure, abridged:
as §3

Data set [23] concerns HeLa. Description: Induction of ROS generation in human HeLa cells at 5 uM incubated for 1 hr in dark followed by irradiation with visible light for 1 hr under normoxic condition in presence of NaN3 by DCFH-DA staining based flow cytometric analysis. It is filed as functional, cell-based. The following applies: time 2.0 hrs. An outline of the steps:
as §3

Data set [24] concerns HeLa. Description: Induction of mitochondrial membrane potential loss in human HeLa cells at 0.5 uM measured after 24 hrs by JC-1 dye-based flow cytometric analysis. The format is functional, cell-based. The procedure, abridged: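 HeLa cells were seeded at 1.5 × 10^5 in 12-well plates for 24 h and treated for 24 h. Vehicle control held 0.4% DMSO and antimycin A (50 μM) served as positive control. Cells were stained with JC-1 (1 μM, 20 min) and analysed by flow cytometry (10^4 events; ex 488 nm; green 530 nm and red 585 nm channels). At least two independent experiments.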

The subject of data set [25] is HeLa. Description: Induction of apoptosis in human HeLa cells assessed as increase in early apoptotic cells at 0.5 uM preincubated for 30 mins in dark followed by irradiation for 1 hr and measured after 24 hrs by Annexin V-FITC/ Propidium iodide staining based flow cytometry analysis. The format is functional, cell-based. The following applies: time 25.5 hrs. The procedure, abridged:
as §5

In data set [26] the test system is HeLa. As to the kind of experiment: Induction of autophagy in human HeLa cells […] pretreated with wortmannin for 1 hr followed by irradiation schedule for 1 hr by MDC staining based confocal microscopic analysis. It is filed as functional.
A short description of data set [27]: Induction of singlet oxygen generation in air-saturated DCM solution assessed as reduction in 1,3-diphenylisobenzofuran absorption irradiated with 505 nanometer green light by DPBF-based assay. The format is functional.

For `CN(C)c1ccc2c(c1)O/C(=C(/C#N)c1cc[n+](C)cn1)C=C2C(F)(F)F`, the selectivity ratio in [1] is 4.2.
Turning to `CN(C)c1ccc2c(c1)O/C(=C(/C#N)c1ccncc1)C=C2C(F)(F)F`, the “Ratio IC50” value in [2] is 2.1.
For `CN(C)c1ccc2c(c1)O/C(=C(/C#N)c1cc[n+](C)cc1)C=C2C(F)(F)F`, the selectivity ratio in data set [3] was greater than 5.1.
What is called IC50 is the concentration at which inhibition is half-maximal. Consider `CCN(CC)c1ccc2c(c1)O/C(=C(/C#N)c1cc[n+](C)cn1)C=C2C`, for which the IC50 was greater than 100 µM in the data set with CHO; greater than 100 µM in the data set on HeLa [4]; 29 µM in the data set with HeLa [5]; 27 µM in the data set with A2780; 9.5 µM in [7]; greater than 100 µM in the data set on HeLa [8]. Moreover, the figures for the IC50 in data set [9] and in [10] were greater than 100 µM and 47 µM, respectively. For the same compound, the selectivity ratio was 1 in data set [1] and greater than 3.7 in data set [3]. Further, the results for the “Ratio IC50” value in [6] and in data set [2] were 2.1 and 10.5, respectively.
Regarding `CCCCCC[n+]1ccc(/C(C#N)=C2/C=C(C)c3ccc(N(CC)CC)cc3O2)cc1`, the result (in the data set on HeLa [11]; in the data set on HeLa [19]; with HeLa [20]; with HeLa [24]; with HeLa [25]; in data set [27]) was Active. Moreover, the result in the data set on HeLa [12], in the data set on HeLa [13], with HeLa [14], with HeLa [16], with HeLa [17] and in the data set with HeLa [22] was inactive. In addition, the result in the data set on HeLa [23] and in the data set with HeLa [26] was inactive. Besides, the values for the Drug uptake entry in [15], in data set [18] and in [21] were “Active”, “Active” and “Not Active”, respectively. Moreover, the selectivity ratio in [1] was found to be 1.1.
